Reference: paper PMC11872064 (Drug Design, Development and Therapy, 2025)

Assays:
[1] = target: hOAT10 (Homo sapiens, UniProt Q9Y226); assay: hOAT10 expressing oocytes, [14C]UA uptake inhibition; type: cell-based; settings: for [14C]UA uptake inhibition via hOAT10, inhibitor inside: inhibitor injected inside the oocyte
In short: (§1)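 Xenopus oocytes were injected with 25 ng cRNA for hNPT4 or hOAT10 and held 2–3 days at 18 ± 2 °C. [14C]uric acid uptake was measured at room temperature in ND96. Inhibitor was either added to the uptake solution (outside) or injected into the oocyte (46 nL, inside); injected oocytes were washed and then incubated 60 min with substrate. Uptake was stopped with ice-cold washes, oocytes were SDS-solubilised and counted by scintillation, and results are mean ± S.D.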

[2] = target: T1, hOAT1 (Homo sapiens, UniProt Q4U2R8); assay: hOAT1 expressing oocytes, [14C]UA uptake inhibition; type: cell-based; settings: inhibitor injected inside the oocyte
T1 sequence (Q4U2R8 1-563): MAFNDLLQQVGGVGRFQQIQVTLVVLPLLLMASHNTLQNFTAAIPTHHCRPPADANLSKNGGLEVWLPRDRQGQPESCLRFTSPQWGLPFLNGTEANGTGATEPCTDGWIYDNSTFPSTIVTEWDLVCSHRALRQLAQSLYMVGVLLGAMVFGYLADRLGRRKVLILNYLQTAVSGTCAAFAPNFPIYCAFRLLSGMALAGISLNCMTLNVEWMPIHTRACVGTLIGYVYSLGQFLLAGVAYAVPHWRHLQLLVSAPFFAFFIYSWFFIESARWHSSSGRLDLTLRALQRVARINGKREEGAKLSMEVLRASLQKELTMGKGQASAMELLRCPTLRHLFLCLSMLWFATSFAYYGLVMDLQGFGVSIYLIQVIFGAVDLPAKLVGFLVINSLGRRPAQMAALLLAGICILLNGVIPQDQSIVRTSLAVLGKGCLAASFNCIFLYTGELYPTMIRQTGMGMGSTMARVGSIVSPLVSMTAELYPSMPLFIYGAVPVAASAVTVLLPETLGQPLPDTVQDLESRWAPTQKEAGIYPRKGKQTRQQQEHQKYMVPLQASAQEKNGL

[3] = target: T2, hNPT4 (Homo sapiens, UniProt O00476); assay: hNPT4 expressing oocytes, [14C]UA uptake inhibition; type: cell-based; settings: for [14C]UA uptake inhibition via hNPT4, inhibitor outside: inhibitor in uptake solution
T2 sequence (O00476 1-498 isoform O00476-2): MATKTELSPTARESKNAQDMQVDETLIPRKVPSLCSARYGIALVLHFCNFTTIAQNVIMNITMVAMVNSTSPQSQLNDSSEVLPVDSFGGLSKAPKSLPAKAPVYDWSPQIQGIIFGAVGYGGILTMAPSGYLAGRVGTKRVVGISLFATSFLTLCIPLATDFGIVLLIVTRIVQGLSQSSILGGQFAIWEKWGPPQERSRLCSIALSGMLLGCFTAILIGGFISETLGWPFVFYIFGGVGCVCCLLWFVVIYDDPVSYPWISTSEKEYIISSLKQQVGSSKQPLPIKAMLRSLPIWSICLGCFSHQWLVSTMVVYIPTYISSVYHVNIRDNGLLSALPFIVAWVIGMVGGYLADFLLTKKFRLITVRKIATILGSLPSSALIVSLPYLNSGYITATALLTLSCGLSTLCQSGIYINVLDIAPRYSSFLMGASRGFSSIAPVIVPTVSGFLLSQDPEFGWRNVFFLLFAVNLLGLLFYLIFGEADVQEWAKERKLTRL
In short: as §1

[4] = target: T3, hURAT1 (Homo sapiens, UniProt Q96S37); assay: hURAT1 expressing oocytes, [14C]UA uptake inhibition; type: cell-based
T3 sequence (Q96S37 1-553): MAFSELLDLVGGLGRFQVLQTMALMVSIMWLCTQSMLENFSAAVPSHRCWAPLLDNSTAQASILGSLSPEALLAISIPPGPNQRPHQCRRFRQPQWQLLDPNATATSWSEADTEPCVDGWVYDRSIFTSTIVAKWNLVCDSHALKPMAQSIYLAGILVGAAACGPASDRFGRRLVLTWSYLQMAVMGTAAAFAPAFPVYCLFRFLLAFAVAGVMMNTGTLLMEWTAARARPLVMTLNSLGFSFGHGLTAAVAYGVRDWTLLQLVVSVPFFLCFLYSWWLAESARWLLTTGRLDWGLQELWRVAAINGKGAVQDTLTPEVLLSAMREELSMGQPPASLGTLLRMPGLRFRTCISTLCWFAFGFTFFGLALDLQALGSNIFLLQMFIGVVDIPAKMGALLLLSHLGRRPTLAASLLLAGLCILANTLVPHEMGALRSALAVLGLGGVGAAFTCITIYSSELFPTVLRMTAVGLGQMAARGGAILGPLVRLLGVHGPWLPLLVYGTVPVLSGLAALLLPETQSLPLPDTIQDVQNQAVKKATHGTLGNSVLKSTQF

[5] = target: T4, hOAT3 (Homo sapiens, UniProt Q8TCC7); assay: hOAT3 expressing oocytes, [14C]UA uptake inhibition; type: cell-based; settings: inhibitor injected inside the oocyte
T4 sequence (Q8TCC7 1-542): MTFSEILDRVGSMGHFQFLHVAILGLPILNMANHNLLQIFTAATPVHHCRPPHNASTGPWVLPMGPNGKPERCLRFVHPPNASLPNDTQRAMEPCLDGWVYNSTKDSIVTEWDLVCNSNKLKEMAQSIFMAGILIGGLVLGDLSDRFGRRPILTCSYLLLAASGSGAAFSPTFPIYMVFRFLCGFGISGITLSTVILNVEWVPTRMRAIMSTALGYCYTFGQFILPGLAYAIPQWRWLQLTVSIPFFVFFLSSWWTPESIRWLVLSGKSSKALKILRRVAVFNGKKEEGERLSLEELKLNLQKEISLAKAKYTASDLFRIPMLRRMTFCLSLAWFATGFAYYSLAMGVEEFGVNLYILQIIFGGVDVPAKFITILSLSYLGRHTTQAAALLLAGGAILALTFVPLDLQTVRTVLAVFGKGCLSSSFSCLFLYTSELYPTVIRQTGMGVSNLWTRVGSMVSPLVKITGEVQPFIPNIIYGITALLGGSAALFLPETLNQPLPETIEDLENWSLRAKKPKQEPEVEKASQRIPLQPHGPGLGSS

[6] = target: T5, OATP-1B1 (Homo sapiens, UniProt Q9Y6L6); assay: OATP-1B1 expressing oocytes, [3H]estrone sulfate uptake inhibition; type: cell-based; settings: OATP-1B1 IC50, substrate [3H]estrone sulfate, value in nM
T5 sequence (Q9Y6L6 1-691): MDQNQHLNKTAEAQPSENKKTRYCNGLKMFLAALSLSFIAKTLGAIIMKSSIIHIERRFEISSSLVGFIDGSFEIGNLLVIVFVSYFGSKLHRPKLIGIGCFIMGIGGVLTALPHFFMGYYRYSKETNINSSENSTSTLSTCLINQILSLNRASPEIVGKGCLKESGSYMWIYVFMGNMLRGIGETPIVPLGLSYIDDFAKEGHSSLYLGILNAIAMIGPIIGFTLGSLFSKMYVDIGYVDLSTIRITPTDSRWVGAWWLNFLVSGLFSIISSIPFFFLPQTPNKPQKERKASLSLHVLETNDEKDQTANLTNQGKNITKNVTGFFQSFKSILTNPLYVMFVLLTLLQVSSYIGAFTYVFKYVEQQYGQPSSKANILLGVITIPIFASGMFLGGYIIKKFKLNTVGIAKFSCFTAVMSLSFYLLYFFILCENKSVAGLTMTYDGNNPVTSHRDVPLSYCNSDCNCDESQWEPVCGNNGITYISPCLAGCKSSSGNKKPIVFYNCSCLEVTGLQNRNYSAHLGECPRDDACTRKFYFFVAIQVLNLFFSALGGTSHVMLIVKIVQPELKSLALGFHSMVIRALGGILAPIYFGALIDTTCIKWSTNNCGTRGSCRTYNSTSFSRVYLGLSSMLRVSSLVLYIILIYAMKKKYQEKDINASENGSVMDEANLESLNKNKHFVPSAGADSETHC
In short: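 Xenopus laevis oocytes were defolliculated with collagenase, and stage IV–V oocytes were injected with 25 ng capped cRNA. They were kept 2–3 days at 18 ± 2 °C in ND96, pH 7.4. Uptake ran at room temperature in ND96 with test compound, using [3H]estrone sulfate for OATP1B1 and 2B1 and [3H]estradiol-17β-glucuronide for OATP1B3. Oocytes were washed in ice-cold ND96, solubilised in 5% SDS and counted by scintillation, with control-oocyte uptake subtracted.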

[7] = Rat pharmacokinetic study; type: in vivo; settings: male, Sprague-Dawley, whole blood
In short: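 Adult male Sprague-Dawley rats (286 ± 12 g) were fasted 12–15 hr, n=5 per route. IV dosing was a bolus of about 300 µL over 30 sec into the orbital sinus under isoflurane, from aqueous 10% DMSO solution. Oral dosing was a CMC-formulated capsule, 19.6 mg/kg, followed by 500 µL water. Tail-vein blood was collected into K2EDTA from 0.083 to 24 hr (iv) or 0.5 to 30 hr (oral). Test compound was extracted with internal standard and quantified by LC/MS-MS (ESI−) against blood standard curves; LOQ 1.08 ng/mL.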

hOAT10, sequence (Q9Y226 whole entry): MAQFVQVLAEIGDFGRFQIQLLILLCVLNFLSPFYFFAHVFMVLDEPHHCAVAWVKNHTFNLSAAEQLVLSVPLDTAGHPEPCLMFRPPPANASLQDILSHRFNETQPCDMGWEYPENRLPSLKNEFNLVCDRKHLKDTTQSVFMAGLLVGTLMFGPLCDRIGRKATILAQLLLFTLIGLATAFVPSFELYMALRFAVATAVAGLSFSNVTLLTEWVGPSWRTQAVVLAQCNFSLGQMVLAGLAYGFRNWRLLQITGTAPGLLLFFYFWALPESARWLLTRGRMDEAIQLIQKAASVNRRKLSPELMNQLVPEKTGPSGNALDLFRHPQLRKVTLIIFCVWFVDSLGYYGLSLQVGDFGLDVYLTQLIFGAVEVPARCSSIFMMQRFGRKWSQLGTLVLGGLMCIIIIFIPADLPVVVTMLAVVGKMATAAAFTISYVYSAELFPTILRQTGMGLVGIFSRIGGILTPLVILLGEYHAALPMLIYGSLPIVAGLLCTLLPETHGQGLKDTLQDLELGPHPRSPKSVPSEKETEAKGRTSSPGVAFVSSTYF

Structure (SMILES)	14C-uric acid transport via hOAT10, inhibitor outside ([1]; inhibitor in incubation media)	[14C]UA uptake inhibition via hOAT10, inhibitor outside ([1]; inhibitor in uptake solution)	[14C]UA uptake inhibition via hOAT10, inhibitor inside [1]	[14C]UA uptake inhibition via hOAT10, inhibitor inside ([1]; listed as benzbromarone)	[14C]UA uptake inhibition via hOAT1, inhibitor inside [2]	[14C]UA uptake inhibition via hNPT4, inhibitor outside [3]	Effect on Vmax for [14C]UA uptake ([4]; 0.1 µM benzbromarone, 0.3 µM 6-hydroxy benzbromarone in uptake solution)	[14C]UA uptake inhibition via hURAT1, inhibitor inside ([4]; inhibitor injected inside the oocyte, [14C]UA 10 µM)	[14C]UA uptake inhibition via hOAT3, inhibitor inside [5]	IC50 [6] [nM]	AUC(0-t) ([7]; iv, 0.43 mg/kg) [ng·h/mL]	half-life ([7]; iv, 0.43 mg/kg, T1/2, rat, iv orbital sinus dosing 0.43 mg/Kg) [h]	AUC(0-t) ([7]; po, 19.6 mg/kg) [ng·h/mL]	Cmax ([7]; po, 19.6 mg/kg) [ng/mL]	Tmax ([7]; po, 19.6 mg/kg) [h]	[14C]UA uptake inhibition via hNPT4, inhibitor inside ([3]; inhibitor injected inside the oocyte)
CCc1oc2ccccc2c1C(=O)c1cc(Br)c(O)c(Br)c1 [Compound 2, benzbromarone]	roughly 50 % of control	dose-dependent effect	did not display this effect	did not produce a statistically different uptake as compared to control	not readily inhibited	dose-dependent inhibition	reduced	did not produce a profound inhibition	not readily inhibited							
CCc1oc2cc(F)ccc2c1C(=O)c1cc(Br)c(O)c(Br)c1 [Compound 5, (3,5-dibromo-4-hydroxyphenyl)(2-ethyl-6-fluorobenzofuran-3-yl)methanone]										739	2090 ± 119	~3	60600 ± 7900	6460 to 6470	2 to 3	
CCCN(CCC)S(=O)(=O)c1ccc(C(=O)O)cc1 [Compound 1, probenecid]						dose-dependent inhibition			profound inhibition							moderate inhibition
